Experimental data reported in ChEMBL document CHEMBL4706495, “A novel class of small molecule inhibitors with radioprotective properties” (Eur J Med Chem, 2020).

What was measured:
Jurkat [1] = assay: Cytotoxicity against human Jurkat cells assessed as cell viability at 10 uM measured after 48 hrs by WST-1 assay relative to control; type: functional; settings: read-out: Activity
Procedure, shortened: (§1)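 Ten-line human panel (9 cancer, 1 non-cancerous). Cells were seeded at a pre-established optimal density (500–30 × 10³ per well) and settled overnight. Compounds came from 10 mM DMSO stocks and were tested at two concentrations. WST-1 readout followed the manufacturer's protocol at the end of cultivation. Viability is expressed as % of untreated control cells, mean of three independent experiments.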

MOLT-4 [2] = assay: Cytotoxicity against human MOLT-4 cells assessed as cell viability at 10 uM measured after 48 hrs by WST-1 assay relative to control; type: functional; settings: read-out: Activity; procedure, shortened: as §1
A549 [3] = assay: Cytotoxicity against human A549 cells assessed as cell viability at 10 uM measured after 48 hrs by WST-1 assay relative to control; type: functional; settings: read-out: Activity; procedure, shortened: as §1
HT-29 [4] = assay: Cytotoxicity against human HT-29 cells assessed as cell viability at 10 uM measured after 48 hrs by WST-1 assay relative to control; type: functional; settings: read-out: Activity; procedure, shortened: as §1
PANC-1 [5] = assay: Cytotoxicity against human PANC-1 cells assessed as cell viability at 10 uM measured after 48 hrs by WST-1 assay relative to control; type: functional; settings: read-out: Activity; procedure, shortened: as §1
A2780 [6] = assay: Cytotoxicity against human A2780 cells assessed as cell viability at 10 uM measured after 48 hrs by WST-1 assay relative to control; type: functional; settings: read-out: Activity; procedure, shortened: as §1
HeLa [7] = assay: Cytotoxicity against human HeLa cells assessed as cell viability at 10 uM measured after 48 hrs by WST-1 assay relative to control; type: functional; settings: read-out: Activity; procedure, shortened: as §1
MCF7 [8] = assay: Cytotoxicity against human MCF7 cells assessed as cell viability at 10 uM measured after 48 hrs by WST-1 assay relative to control; type: functional; settings: read-out: Activity; procedure, shortened: as §1
SAOS-2 [9] = assay: Cytotoxicity against human SAOS-2 cells assessed as cell viability at 10 uM measured after 48 hrs by WST-1 assay relative to control; type: functional; settings: read-out: Activity; procedure, shortened: as §1
[10] = Cytotoxicity against human MRC5 cells assessed as cell viability at 10 uM measured after 48 hrs by WST-1 assay relative to control; type: cell-based; settings: read-out: Activity; procedure, shortened: as §1
Jurkat [11] = assay: Cytotoxicity against human Jurkat cells assessed as cell viability at 100 uM measured after 48 hrs by WST-1 assay relative to control; type: functional; settings: read-out: Activity; procedure, shortened: as §1
MOLT-4 [12] = assay: Cytotoxicity against human MOLT-4 cells assessed as cell viability at 100 uM measured after 48 hrs by WST-1 assay relative to control; type: functional; settings: read-out: Activity; procedure, shortened: as §1
A549 [13] = assay: Cytotoxicity against human A549 cells assessed as cell viability at 100 uM measured after 48 hrs by WST-1 assay relative to control; type: functional; settings: read-out: Activity; procedure, shortened: as §1
HT-29 [14] = assay: Cytotoxicity against human HT-29 cells assessed as cell viability at 100 uM measured after 48 hrs by WST-1 assay relative to control; type: functional; settings: read-out: Activity; procedure, shortened: as §1
PANC-1 [15] = assay: Cytotoxicity against human PANC-1 cells assessed as cell viability at 100 uM measured after 48 hrs by WST-1 assay relative to control; type: functional; settings: read-out: Activity; procedure, shortened: as §1
A2780 [16] = assay: Cytotoxicity against human A2780 cells assessed as cell viability at 100 uM measured after 48 hrs by WST-1 assay relative to control; type: functional; settings: read-out: Activity; procedure, shortened: as §1
HeLa [17] = assay: Cytotoxicity against human HeLa cells assessed as cell viability at 100 uM measured after 48 hrs by WST-1 assay relative to control; type: functional; settings: read-out: Activity; procedure, shortened: as §1
MCF7 [18] = assay: Cytotoxicity against human MCF7 cells assessed as cell viability at 100 uM measured after 48 hrs by WST-1 assay relative to control; type: functional; settings: read-out: Activity; procedure, shortened: as §1
SAOS-2 [19] = assay: Cytotoxicity against human SAOS-2 cells assessed as cell viability at 100 uM measured after 48 hrs by WST-1 assay relative to control; type: functional; settings: read-out: Activity; procedure, shortened: as §1
[20] = Cytotoxicity against human MRC5 cells assessed as cell viability at 100 uM measured after 48 hrs by WST-1 assay relative to control; type: cell-based; settings: read-out: Activity; procedure, shortened: as §1
HT-29 [21] = assay: Cytotoxicity against human HT-29 cells assessed as growth percent at 100 uM by WST-1 assay relative to control; type: functional; settings: HT-29, read-out: Activity, time 48 hrs
MCF7 [22] = assay: Cytotoxicity against human MCF7 cells assessed as growth percent at 100 uM by WST-1 assay relative to control; type: functional; settings: MCF7, read-out: Activity, time 48 hrs
A549 [23] = assay: Cytotoxicity against human A549 cells assessed as reduction in cell viability incubated for 24 hrs by MTT assay; type: functional, cell-based; settings: A549, 24 h
Procedure, shortened: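 A-549 cells in DMEM with 10% FBS and 1% penicillin-streptomycin were attached overnight. Compounds were prepared in PBS and serially diluted in DMEM, then incubated 24 h. Viability was read by colorimetric MTT reduction against an untreated control on each plate (100%). IC50 came from four-parameter nonlinear regression of the log concentration-response curve, mean ± SEM. MTC is the highest concentration not differing from control (t-test).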

A549 [24] = assay: Cytotoxicity against human A549 cells assessed as maximum tolerated concentration incubated for 24 hrs by MTT assay; type: functional
Procedure, shortened: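 A-549 cells in DMEM with 10% FBS and 1% penicillin-streptomycin, left to attach overnight. Compounds made up in PBS, serially diluted in DMEM, incubated 24 h, then viability read by MTT reduction against untreated controls on each plate. MTC taken as the highest concentration showing no significant difference from non-treated control (t-test).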

MOLT-4 [25] = assay: Radioprotective activity against gamma irradiation-induced apoptosis in human MOLT-4 cells assessed as viable cells at 100 uM pretreated with compound for 1 hr followed by gamma irradiation and measured after 24 hrs by annexinV/propidium iodide staining based flow cytometry (reference value: 40 %); type: functional; settings: MOLT-4, light or radiation study, time 25 hrs, read-out: Activity
[26] = Toxicity in C57Bl/6 mouse assessed as mouth death at 100 mg/kg, ip measured after 30 days; type: organism-based; settings: in vivo, 720 h, time 30 day
Procedure, shortened: (§2)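 Safety in C57Bl/6 mice (27 ± 3 g) given a single 100 mg/kg i.p. injection without irradiation. Deaths, adverse effects and body weight followed over 30 days against an untreated control group. Weight reported as change from day 0.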

[27] = Toxicity in C57Bl/6 mouse assessed as adverse effects at 100 mg/kg, ip measured after 30 days; type: organism-based; settings: in vivo, 720 h, time 30 day; procedure, shortened: as §2
[28] = Toxicity in C57Bl/6 mouse assessed as average body weight at 100 mg/kg, ip and measured immediately (reference value: 26.3 +/- 2.4 g); type: organism-based; settings: in vivo
[29] = Toxicity in C57Bl/6 mouse assessed as average body weight at 100 mg/kg, ip measured after 30 days (reference value: 27 +/ 3.2 g); type: organism-based; settings: in vivo, 720 h, time 30 day
[30] = Toxicity in C57Bl/6 mouse assessed as change in body weight at 100 mg/kg, ip measured after 30 days (reference value: 103 +/- 12 %); type: organism-based; settings: in vivo, 720 h, time 30 day
Mus musculus [31] = assay: Radioprotective activity in C57Bl/6 mouse assessed as median survival time at 100 mg/kg, ip administered 5 min prior to gamma-irradation at 8.5 Gy and measured after 30 days (reference value: 12 days); type: functional
Mus musculus [32] = assay: Radioprotective activity in C57Bl/6 mouse assessed as average body weight at 100 mg/kg, ip administered 5 min prior to gamma-irradation at 8.5 Gy and measured immediately (reference value: 25.4 +/- 2.6 g); type: functional
[33] = Immuno-toxicity in C57Bl/6 mouse assessed as decrease in absolute number of lymphocytes at 100 mg/kg, ip measured after 7 to 12 days post-treatment by flow cytometry; type: organism-based; settings: in vivo, time 7-12 day

Compound | viability at 10 µM (Jurkat [1]) [%] | viability at 10 µM (MOLT-4 [2]) [%] | viability at 10 µM (A549 [3]) [%] | viability at 10 µM (HT-29 [4]) [%] | viability at 10 µM (PANC-1 [5]) [%] | viability at 10 µM (A2780 [6]) [%] | viability at 10 µM (HeLa [7]) [%] | viability at 10 µM (MCF7 [8]) [%] | viability at 10 µM (SAOS-2 [9]) [%] | viability at 48 h, 10 µM [10] [%] | viability at 100 µM (Jurkat [11]) [%] | viability at 100 µM (MOLT-4 [12]) [%] | viability at 100 µM (A549 [13]) [%] | viability at 100 µM (HT-29 [14]) [%] | viability at 100 µM (PANC-1 [15]) [%] | viability at 100 µM (A2780 [16]) [%] | viability at 100 µM (HeLa [17]) [%] | viability at 100 µM (MCF7 [18]) [%] | viability at 100 µM (SAOS-2 [19]) [%] | viability at 48 h, 100 µM [20] [%] | also measured
OCCN1CCN(CC(O)COc2cccc3ccccc23)CC1 (stereo unspecified) | 96 | 98 | 98 | 93 | 102 | 97 | 99 | 103 | 97 | 102 | 76 | 83 | 107 | 53 | 101 | 77 | 129 | 64 | 97 | 78 | growth at 100 µM (HT-29 [21]): 53%; growth at 100 µM (MCF7 [22]): 64%; IC50 (A549 [23]): 0.42 mM; MTD (A549 [24]): 0.07 mM; viability at 100 µM (MOLT-4 [25]): 59%
Cc1ccccc1OCC(O)CN1CCN(CCO)CC1 (stereo unspecified) | 106 | 104 | 95 | 98 | 102 | 101 | 102 | 103 | 103 | 97 | 92 | 86 | 114 | 151 | 116 | 79 | 96 | 95 | 84 | 104 | IC50 (A549 [23]): 3.4 mM; MTD (A549 [24]): 0.39 mM; viability at 100 µM (MOLT-4 [25]): 62%; Activity [26]: Non-Toxic; Activity [27]: Non-Toxic; Activity [28]: 26.2 g; Activity [29]: 27.2 g; Activity [30]: 104%; MST (Mus musculus [31]): 7 days; Activity (Mus musculus [32]): 27.3 g; Activity [33]: Toxic
